Data set [1] has as its target T1, Peroxisome proliferator-activated receptor alpha (Homo sapiens) (UniProt Q07869).
T1 sequence (whole entry): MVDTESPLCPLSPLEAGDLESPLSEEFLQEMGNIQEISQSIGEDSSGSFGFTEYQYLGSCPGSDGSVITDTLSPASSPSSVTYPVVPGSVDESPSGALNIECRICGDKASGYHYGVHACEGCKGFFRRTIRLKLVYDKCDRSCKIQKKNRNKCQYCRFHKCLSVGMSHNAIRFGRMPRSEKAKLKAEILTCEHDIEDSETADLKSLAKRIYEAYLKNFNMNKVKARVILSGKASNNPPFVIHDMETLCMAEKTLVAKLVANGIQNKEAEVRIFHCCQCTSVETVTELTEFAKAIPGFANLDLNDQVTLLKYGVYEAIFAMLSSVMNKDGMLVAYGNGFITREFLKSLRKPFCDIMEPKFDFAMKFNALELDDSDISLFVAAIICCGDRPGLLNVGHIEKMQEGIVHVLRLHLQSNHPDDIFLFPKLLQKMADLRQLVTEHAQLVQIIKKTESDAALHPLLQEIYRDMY
The data set can be described thus: Agonist activity at human PPARalpha in 8 day differentiated human SGBS cells assessed as increase in CPT1A gene expression at 25 uM incubated for 24 hrs by SYBR-green based qPCR analysis. Type of data set: cell-based. The conditions noted are these: filed as agonist. The essentials: (§1)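 SGBS preadipocytes were seeded at passage P6-P8 and grown to confluence. They were differentiated for 4 days in Quickdiff (3FC plus dexamethasone, IBMX and rosiglitazone), then kept in 3FC with medium renewed every fourth day. On day 8, cells were stimulated for 24 h in 3FC with compound:BSA or rosiglitazone. SYBR-green qPCR used gene-specific primers. Data are mean ± SEM of three biological replicates in duplicate.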
In general terms: Real-time PCR tracks product formation cycle by cycle.

Data set [2] has as its target T2, Peroxisome proliferator-activated receptor gamma (Homo sapiens) (UniProt P37231).
T2 sequence (whole entry): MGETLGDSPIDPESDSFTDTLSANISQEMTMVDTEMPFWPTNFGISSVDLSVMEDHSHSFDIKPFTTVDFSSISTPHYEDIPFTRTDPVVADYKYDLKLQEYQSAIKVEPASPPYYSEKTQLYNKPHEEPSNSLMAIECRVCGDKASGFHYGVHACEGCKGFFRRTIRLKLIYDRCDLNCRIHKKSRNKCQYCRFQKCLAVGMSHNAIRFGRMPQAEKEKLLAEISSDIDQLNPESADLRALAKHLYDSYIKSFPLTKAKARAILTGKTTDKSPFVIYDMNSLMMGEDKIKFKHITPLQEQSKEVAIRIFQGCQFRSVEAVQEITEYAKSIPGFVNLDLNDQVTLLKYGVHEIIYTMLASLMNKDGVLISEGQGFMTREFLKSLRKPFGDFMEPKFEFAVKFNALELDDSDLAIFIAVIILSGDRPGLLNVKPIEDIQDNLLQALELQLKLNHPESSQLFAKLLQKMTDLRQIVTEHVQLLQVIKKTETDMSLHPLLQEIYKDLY
The data set can be described thus: Agonist activity at human PPARgamma in 8 day differentiated human SGBS cells assessed as increase in ADIPOQ gene expression at 25 uM incubated for 24 hrs by SYBR-green based qPCR analysis. The conditions noted are these: filed as agonist. Type of data set: cell-based. The essentials:
as §1

In data set [3] the target is T2, Peroxisome proliferator-activated receptor gamma (Homo sapiens). Put plainly: Agonist activity at human PPARgamma in 8 day differentiated human SGBS cells assessed as decrease in TNF gene expression at 25 uM incubated for 24 hrs by SYBR-green based qPCR analysis. Type of data set: cell-based. Particulars: filed as agonist.
For data set [4] the target is unchanged. Put plainly: Agonist activity at human PPARgamma in 8 day differentiated human SGBS cells assessed as decrease in CXCL1 gene expression at 25 uM incubated for 24 hrs by SYBR-green based qPCR analysis. The format is cell-based. Particulars: filed as agonist.
Data set [5] has the same target. Put plainly: Agonist activity at human PPARgamma in 8 day differentiated human SGBS cells assessed as increase in SLC2A4 gene expression at 25 uM incubated for 24 hrs by SYBR-green based qPCR analysis. Type of data set: cell-based. Particulars: filed as agonist.
Data set [6] is described as follows: Cytotoxicity against African green monkey COS-1 cells assessed as cell viability at EC50 concentration for PPAR activation assay by LDH assay. Type of data set: cell-based. The conditions noted are these: chlorocebus aethiops, read-out: Activity. The essentials:
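Assayed in the same COS-1 cultures as the Gal4-LBD PPAR reporter assays. Lactate dehydrogenase released into the medium was measured with a commercial kit per the maker's protocol. Absorbance was read at 492/750 nm.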

For data set [7], the system named is SGBS. The data set can be described thus: Induction of adipogenesis in 8 day differentiated human SGBS cells assessed as increase in UCP1 mRNA expression at 25 uM measured over 12 days by qRT-PCR analysis. The format is functional, cell-based. Particulars: time 12.0 day. In a few lines:
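SGBS preadipocytes (passage P6-P8) were grown to confluence (day 0), then differentiated 4 days in Quickdiff (3FC with 25 nM dexamethasone, 0.5 mM IBMX) supplemented with 25 µM oxo-fatty acid (as BSA complex), then in 3FC medium with medium renewed every fourth day. Cells were harvested on days 0, 4, 8 and 12. mRNA was measured by SYBR green qPCR. Data are mean ± SEM from at least 3 biological replicates run in duplicate.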

Data set [8] concerns the target T2, Peroxisome proliferator-activated receptor gamma (Homo sapiens). Put plainly: Agonist activity at recombinant human PPARgamma LBD (205 to 505 residues) expressed in African green monkey COS-1 cells at 25 to 50 uM incubated for 18 hrs by luciferase reporter gene assay. The format is cell-based. Particulars: filed as agonist, dose 25-50 µM. In a few lines: (§2)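 Transient Gal4 one-hybrid assay in COS-1 cells (7×10^4 per well), transfected 24 h after seeding. Plasmids were Gal4-DBD fused to the human nuclear receptor LBD, a 5×UAS-SV40 luciferase reporter and pRL-CMV Renilla control. Ligand in DMSO (final 0.1%) was added 5 h post-transfection. Dual-luciferase activity was read after 18 h, expressed as RLU, from three biological replicates in quadruplicate.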
For orientation: A reporter such as luciferase makes a cellular process visible.

The target in data set [9] is T1, Peroxisome proliferator-activated receptor alpha (Homo sapiens). Put plainly: Agonist activity at recombinant human PPARalpha LBD (168 to 468 residues) expressed in African green monkey COS-1 cells at 25 to 50 uM incubated for 18 hrs by luciferase reporter gene assay. Type of data set: cell-based. The conditions noted are these: filed as agonist, dose 25-50 µM. The essentials: as §2

The target in data set [10] is T3, Peroxisome proliferator-activated receptor gamma (Homo sapiens, UniProt P37231).
T3 sequence (P37231 whole entry): T2 sequence (whole entry)
Put plainly: Agonist activity at recombinant human PPARgamma LBD (205 to 505 residues) expressed in African green monkey COS-1 cells incubated for 18 hrs by luciferase reporter gene assay. The format is cell-based. The essentials: as §2

In data set [11] the target is T4, Peroxisome proliferator-activated receptor alpha (Homo sapiens, UniProt Q07869).
T4 sequence (Q07869 whole entry): T1 sequence (whole entry)
The data set can be described thus: Agonist activity at recombinant human PPARalpha LBD (168 to 468 residues) expressed in African green monkey COS-1 cells incubated for 18 hrs by luciferase reporter gene assay. The format is cell-based. The essentials:
as §2

SMILES strings stand for the structures. The source made the active and inactive calls. The rule behind the calls is not given here.

Consider `CCCCCCCC(=O)/C=C/CCCCCC(=O)O`, for which the outcome in [1], in data set [2], in [3], in data set [4], in [5] and in data set [7] was Active. The outcome in data set [8] and in [9] was Active. Further, the viability in data set [6] was more than 95%. The EC50 in data set [10] is 10 µM; in data set [11], 20 µM.

As for `CCCCC/C=C/C(=O)CCCCCCCC(=O)O`, the outcome in [1], in data set [2], in [3], in data set [4], in data set [5] and in [7] was Active. The result in data set [8] and in data set [9] was Active. Moreover, in data set [6], the viability is more than 95%. Also, the results for the EC50 in data set [10] and in data set [11] were 8.5 µM and 26 µM, respectively.

For orientation: EC50 means the concentration that produces a half-maximal response.

For the origin of these results see ChEMBL document CHEMBL4715825, “Synthesis and biological evaluations of marine oxohexadecenoic acids: PPARα/γ dual agonism and anti-diabetic target gene effects” (Eur J Med Chem, 2018).
